Experimental data: ChEMBL document CHEMBL4513216, “Probing the Open Global Health Chemical Diversity Library for Multistage-Active Starting Points for Next-Generation Antimalarials” (ACS Infect Dis, 2020)

Assay: Toxicity liver stage against HepG2, at 10uM
Assay type: cell-based
Parameters: test concentration 10 uM, cell line HepG2-A16-CD81EGFP
Details: human, HepG2-A16-CD81EGFP cells; read-out: INHIBITION
Summary of the method: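 Uninfected HepG2-A16-CD81EGFP cells, 3 × 10^3 per well, 1536-well, plated on prespotted compound at 10 μM final, parasite-free screening media added to match infected plates; puromycin 10 μM positive, DMSO 0.5% negative; run in parallel with 48 h PbLuc assay at 37 °C, 5% CO2; viability by CellTiter-Glo luminescence, normalized to controls.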

Q: Which cytotoxicity at 10 µM does the source give for `Cc1nn(CC(C)C)c(C)c1CC(=O)N1CCCC(CNS(C)(=O)=O)C1` (stereo not given) here?
A: 0.246%

Q: Which cytotoxicity at 10 µM does the source give for `CCCC(C)CN1CCC(n2cc(C3CCCC3)nn2)CC1` (stereo not given) here?
A: 14.2%

Q: Which cytotoxicity at 10 µM does the source give for `COc1cccc(C(=O)N2CCC(Nc3ccc(C)nn3)CC2)c1` here?
A: -2.24%

Q: For `CCCc1nc(CN2CCCC2c2cnn(C)c2)cs1` (stereo not given), which cytotoxicity at 10 µM is on record?
A: 0.441%

Q: Which cytotoxicity at 10 µM does the source give for `CN1C(=O)CC(c2cnn(C)c2)C12CCN(C(=O)c1ccc[nH]1)CC2` (stereo not given) here?
A: 6.74%

Q: For `CCN(CC)S(=O)(=O)CCNC(=O)N(C)C(C)c1ccccn1` (stereo not given), which cytotoxicity at 10 µM is on record?
A: 10.6%

Q: With `OC1CCN(c2cncc(CCC3CCCN3)n2)CC1` (stereo not given) as the molecule, how does the cytotoxicity at 10 µM read?
A: -0.24%

Q: With `CC(C)c1nsc(N2CCc3sccc3C2)n1` as the molecule, how does the cytotoxicity at 10 µM read?
A: 20.9%

Q: For `CCOc1ccc(N(C)S(=O)(=O)c2c[nH]c(C(C)C)n2)cc1`, which cytotoxicity at 10 µM is on record?
A: -4.52%

Q: Which cytotoxicity at 10 µM does the source give for `CC(C)(C)c1n[nH]cc1CN1CCc2nc3ccsc3c(=O)n2CC1` here?
A: 6.12%

Q: With `CC[C@@H](CO)NC(=O)c1cc(COc2ccc(OC)cc2Cl)[nH]n1` as the molecule, how does the cytotoxicity at 10 µM read?
A: -34.4%

Q: Which cytotoxicity at 10 µM does the source give for `Cn1cccc1C(=O)N1CCc2ncnc(N3CCOCC3)c2CC1` here?
A: -74.3%

Q: Which cytotoxicity at 10 µM does the source give for `COc1c(C)cc(C(C(=O)O)N(C)Cc2ccn[nH]2)cc1C` (stereo not given) here?
A: 2.82%

Q: With `Cc1nc(C2CCCN(C(=O)CCCn3cccn3)C2)no1` (stereo not given) as the molecule, how does the cytotoxicity at 10 µM read?
A: -3.84%

Q: With `COc1ccc(C2=CCN(C(=O)CN(C)S(C)(=O)=O)CC2)cc1` as the molecule, how does the cytotoxicity at 10 µM read?
A: -3.99%

Q: Which cytotoxicity at 10 µM does the source give for `COc1ccc(F)c(-c2ccnc(N)c2)c1` here?
A: 8.52%

Q: With `Cc1cc(CN2CCN(S(C)(=O)=O)CC(C(=O)N(C)C)C2)no1` (stereo not given) as the molecule, how does the cytotoxicity at 10 µM read?
A: -9.74%

Q: Which cytotoxicity at 10 µM does the source give for `CCc1n[nH]c(C2CN(C(=O)c3cnc(C)s3)CCO2)n1` (stereo not given) here?
A: -6.64%

Q: With `Cc1ccc2oc([C@H]3CCN(Cc4ccccc4)C3)nc2c1` as the molecule, how does the cytotoxicity at 10 µM read?
A: -6.75%

Q: Which cytotoxicity at 10 µM does the source give for `Cc1ccsc1C(=O)NCC1COCc2c(C)nnn2C1` (stereo not given) here?
A: -3.51%

Q: For `OC(CN1CCN(Cc2cccnc2)CC1)c1cccs1` (stereo not given), which cytotoxicity at 10 µM is on record?
A: -5.62%

Q: For `CCN(CC1CCOC1)C(=O)CCc1nc(C(C)(C)C)no1` (stereo not given), which cytotoxicity at 10 µM is on record?
A: -1.26%

Q: With `COCC1CN(C(=O)c2ccc(C)o2)Cc2nccn2C1` (stereo not given) as the molecule, how does the cytotoxicity at 10 µM read?
A: -97.1%

Q: With `COCC(=O)N1CCC(c2nc3ccc(N4CCOCC4)cn3n2)CC1` as the molecule, how does the cytotoxicity at 10 µM read?
A: 12%

Q: With `COC(=O)c1ccccc1NS(=O)(=O)c1c(C)nn(C)c1C` as the molecule, how does the cytotoxicity at 10 µM read?
A: -4.12%

Q: Which cytotoxicity at 10 µM does the source give for `CC(=O)N1CCOC2(CCCN(Cc3ccc(N(C)C)cc3)C2)C1` (stereo not given) here?
A: 0.603%

Q: With `CCn1cc(-c2c(C)c(C3CCOC(C)(C)C3)nc(N)c2C#N)cn1` (stereo not given) as the molecule, how does the cytotoxicity at 10 µM read?
A: -10.3%

Q: For `COc1cccc(C(C)N2CCN(S(=O)(=O)c3ccccc3)CC2)c1` (stereo not given), which cytotoxicity at 10 µM is on record?
A: 5.11%

Q: With `CCCn1nccc1NC(=O)CN1CCc2cnc(C(C)C)nc2C1` as the molecule, how does the cytotoxicity at 10 µM read?
A: -5.59%

Q: Which cytotoxicity at 10 µM does the source give for `COCCc1noc(CN(C)c2nccc(C)n2)n1` here?
A: 9.34%

Q: For `CN1CCN(C)C2(CCN(C(=O)CC(F)(F)F)CC2)C1=O`, which cytotoxicity at 10 µM is on record?
A: 1.24%

Q: With `CC(CNC(=O)c1cc(C2CC2)nc2c1cnn2C)Cn1cccn1` (stereo not given) as the molecule, how does the cytotoxicity at 10 µM read?
A: 3.49%

Q: For `N#Cc1cc(S(N)(=O)=O)ccc1N1CCN(c2ccccc2)CC1`, which cytotoxicity at 10 µM is on record?
A: -3.54%

Q: Which cytotoxicity at 10 µM does the source give for `Cc1nn(C)c2nc(N(Cc3ccccc3)CC3CCCO3)sc12` (stereo not given) here?
A: 8.15%

Q: For `Cc1noc(C)c1CS(=O)(=O)CC(=O)NCCc1cccs1`, which cytotoxicity at 10 µM is on record?
A: -1.6%

Q: Which cytotoxicity at 10 µM does the source give for `CCCN1CCCn2nc(CNC(=O)C3CCOC3)cc2C1` (stereo not given) here?
A: 0.237%

Q: For `COCc1cncc2c1CCN(Cc1cccs1)C2`, which cytotoxicity at 10 µM is on record?
A: -0.95%

Q: For `Cc1nnc2n1CCN(C(C(=O)NC1CC1)c1ccccc1)C2` (stereo not given), which cytotoxicity at 10 µM is on record?
A: -2.94%

Q: For `Cc1cnc(CN(C)C2CCN(Cc3ccc(Cl)s3)C2)o1` (stereo not given), which cytotoxicity at 10 µM is on record?
A: 5.33%

Q: With `COC[C@]12COC[C@H]1CN(C(=O)c1ccc(F)cc1C)C2` as the molecule, how does the cytotoxicity at 10 µM read?
A: -135%

Q: With `Cn1cc(CCCNC(=O)NCC(O)c2ccsc2)cn1` (stereo not given) as the molecule, how does the cytotoxicity at 10 µM read?
A: -5.4%

Q: Which cytotoxicity at 10 µM does the source give for `N#Cc1cccc(CN2C[C@@H](F)[C@@H](OCc3nc4ccccc4[nH]3)C2)c1` here?
A: 6%

Q: Which cytotoxicity at 10 µM does the source give for `CC(=O)N1N=C(COc2ccc(C)cc2)OC1c1ccc(N(C)C)cc1` (stereo not given) here?
A: -3.33%

Q: For `Cc1cc(N2CCC(Cc3ccccc3)CC2)ncn1`, which cytotoxicity at 10 µM is on record?
A: 3.51%

Q: Which cytotoxicity at 10 µM does the source give for `COc1ccc(-c2n[nH]cc2CN(C)Cc2nccn2C)c(F)c1` here?
A: -2.77%

Q: Which cytotoxicity at 10 µM does the source give for `CC(NC(=O)NCC(C)(C)O)c1ccc(-c2cncnc2)cc1` (stereo not given) here?
A: 6.27%

Q: For `COc1ccc(S(=O)(=O)N2CCC(OCc3ccccn3)C2)cc1Br` (stereo not given), which cytotoxicity at 10 µM is on record?
A: 2.24%

Q: For `CN(CC(=O)N1CCN(c2ncccn2)CC1)c1ccc(Cl)cn1`, which cytotoxicity at 10 µM is on record?
A: -9.65%

Q: For `CN1CCN(C(=O)c2cc3c(s2)CCN3C(=O)C2CC2)CC1`, which cytotoxicity at 10 µM is on record?
A: 8.52%

Q: For `Cc1nc(C)n(C2CCCN(C(=O)c3ccc(O)nc3)C2)n1` (stereo not given), which cytotoxicity at 10 µM is on record?
A: -1.95%

Q: With `Cc1cnc(N2C[C@H]3CCN(CC4CC4)C[C@@H]3C2)nc1` as the molecule, how does the cytotoxicity at 10 µM read?
A: 7.55%

Q: With `CCN(Cc1ccncc1)C(=O)C1COc2c(cccc2OC)C1` (stereo not given) as the molecule, how does the cytotoxicity at 10 µM read?
A: 3.4%

Q: For `CC(C)(C)NC(=O)CN1CCCN(Cc2ccc(C#N)cc2)CC1`, which cytotoxicity at 10 µM is on record?
A: -4.78%

Q: With `CS(=O)(=O)N1C[C@H]2N(c3ncccn3)CCC[C@@]2(C(=O)NCC2CC2)C1` as the molecule, how does the cytotoxicity at 10 µM read?
A: -110%

Q: For `O=C(CCc1nc(Cl)n[nH]1)NC1CCCN(CC2CCCCC2)C1` (stereo not given), which cytotoxicity at 10 µM is on record?
A: -11.4%
